Numbering of substitutions follows the chain as printed.
Columns and labels:
[1] = Binding affinity at Beta-lactamase D104K expressed in Escherichia coli DH10B cells
Method in brief: (§1)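 Enzyme cloned in pBCSK(−), expressed in E. coli DH10B, purified, then further purified by size-exclusion HPLC; purity checked by SDS-PAGE. Ki found by competing increasing inhibitor concentrations against nitrocefin at 4–6 × Km in continuous spectrophotometric assays at room temperature. Percent inhibition was fitted to an equation using the nitrocefin Km.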

Beta-lactamase SHV-1 = molecular target: T1, Beta-lactamase SHV-1 (Escherichia coli, UniProt P0AD63); experiment: Binding affinity at Beta-lactamase SHV1 expressed in Escherichia coli DH10B cells
T1 sequence (P0AD63 whole entry): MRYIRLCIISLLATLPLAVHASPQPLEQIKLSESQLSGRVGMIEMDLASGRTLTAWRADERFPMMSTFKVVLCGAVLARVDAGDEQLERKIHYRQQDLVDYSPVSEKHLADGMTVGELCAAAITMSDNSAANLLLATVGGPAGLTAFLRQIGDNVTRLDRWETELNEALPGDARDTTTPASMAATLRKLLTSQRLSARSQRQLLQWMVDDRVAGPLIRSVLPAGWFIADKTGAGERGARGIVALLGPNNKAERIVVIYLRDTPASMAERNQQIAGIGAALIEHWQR
Method in brief: as §1, with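 “SHV-1” for “Enzyme”, “DH10B and purified;” for “DH10B, purified, then further purified by size-exclusion HPLC;”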

[2] = Binding affinity at Beta-lactamase SHV2 G238S expressed in Escherichia coli DH10B cells; method in brief: as §1
[3] = Binding affinity at Beta-lactamase D104K G238S expressed in Escherichia coli DH10B cells; method in brief: as §1
[4] = molecular target: T2, SHV-5 extended spectrum beta-lactamase (Escherichia coli, UniProt Q6REX6); experiment: Binding affinity at Beta-lactamase SHV5 expressed in Escherichia coli DH10B cells
T2 sequence (Q6REX6 whole entry): T1 sequence (P0AD63 whole entry) with L31Q, T231N, G234S, E235K, S265N
Method in brief: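 Purified SHV-5 enzyme, expressed in E. coli DH10B from pBCSK(−); purity checked by SDS-PAGE. Ki from continuous spectrophotometric competition assays at room temperature: increasing inhibitor concentrations against nitrocefin at 4 to 6 times its Km. Percent inhibition fitted using the nitrocefin Km. Inhibition mode from full progress curves at varied nitrocefin, without inhibitor and at two inhibitor concentrations.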

SMILES	Ki [1] [µM]	Ki (Beta-lactamase SHV-1) [µM]	Ki [2] [µM]	Ki [3] [µM]	Ki [4] [µM]
CC(=O)NCB(O)O [ACETAMIDOMETHYLBORONIC ACID]	190	300	330	300	360
CO/N=C(\C(=O)NCB(O)O)c1csc(N)n1 [CEFOTAXIME BATSI]	5	8.9	3.4	1.1	5
CC(C)(O/N=C(\C(=O)NCB(O)O)c1csc(N)n1)C(=O)O [CEFTAZIDIME BATSI]	0.7	2.2	6.8	4.5	4.5
